Experimental findings from PMC3618282 (International journal of pharmaceutics, 2012) are described below.

The structures appear in SMILES notation. Square brackets hold non-standard residues; d marks the D form. Peptide text beside a SMILES is read from it. Sar = CNCC(=O)O

For series [1], the system named is basolateral peptide transporters in MDCKII-MRP2 cells. Kind of series: Basolateral [3H]Gly-Sar uptake. The series is classed as in vitro ADME, canine. The conditions noted are these: basolateral uptake, MDCKII-MRP2. The method, boiled down: (§1)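 Cells under passage 6 were seeded at 2 × 10^5 cells/cm2 on Transwell inserts (0.4 μm pore) and dosed from the basolateral side. [3H]Gly-Sar was given with unlabeled Gly-Sar (0–250 μM) at 4 °C and 37 °C. Specific uptake is 37 °C minus 4 °C, normalised to protein and fitted to Michaelis–Menten for Km and Vmax; n = 3.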

Series [2] has as its system basolateral peptide transporters. Kind of series: Basolateral [3H]Gly-Sar uptake. The series is classed as in vitro ADME, canine. The conditions noted are these: dog, MDCKII-MRP2 cells on Transwell inserts (basolateral uptake), pH 7.4. The gist of the method: as §1
The nature of series [3]: Transporter-mediated transepithelial Gly-Sar transport. The series is classed as in vitro ADME, canine. The conditions noted are these: dog. The gist of the method: (§2)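 Monolayers under passage 6 were grown on Transwell inserts (2 × 10^5 cells/cm2) and washed with DPBS pH 7.4. Apical 0.5 mL was at pH 4.0–7.4; basolateral 1.5 mL was held at pH 7.4. [3H]Gly-Sar was run AP→BL and BL→AP. Receiver samples were taken over 60 min and replaced with fresh DPBS. Transporter-mediated Papp is [3H]Gly-Sar minus [14C]mannitol passive transport; n = 4.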

For series [4], the system named is basolateral peptide transporters in MDCKII-MDR1 cells. Kind of series: Basolateral [3H]Gly-Sar uptake. The series is classed as in vitro ADME, canine. The settings on record: basolateral uptake, MDCKII-MDR1. The gist of the method:
as §1

The subject of series [5] is basolateral peptide transporters. Kind of series: Basolateral [3H]Gly-Sar uptake. The series is classed as in vitro ADME, canine. The settings on record: dog, MDCKII-MDR1 cells on Transwell inserts (basolateral uptake), pH 7.4. The method, boiled down: as §1
Series [6] is described as follows: Transporter-mediated transepithelial Gly-Sar transport. The series is classed as in vitro ADME, canine. The conditions noted are these: dog, MDCK, MDCKII-wt. The method, boiled down: as §2
For series [7], the system named is basolateral peptide transporters in MDCKII-wt cells. The series is described as follows: Basolateral [3H]Gly-Sar uptake. The series is classed as in vitro ADME, canine. The method, boiled down: as §1
Series [8] relates to apical peptide transporters in MDCKII-wt cells. Kind of series: Apical [3H]Gly-Sar uptake. The series is classed as in vitro ADME, canine. The method, boiled down: (§3)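 Cells under passage 6 were seeded at 7 × 10^4 cells/cm2 in 12-well plates and washed with DPBS pH 7.4. Apical [3H]Gly-Sar (0.5 μCi/mL in DPBS) with unlabeled Gly-Sar (5–250 μM) was incubated 15 min at 37 °C and 4 °C. Stop was ice-cold 200 mM KCl/2 mM HEPES. Lysis in 0.3 N NaOH/0.1% Triton X-100, scintillation counting, normalised to protein. Specific uptake is 37 °C minus 4 °C. Michaelis–Menten fit gave Km and Vmax; efficiency is Vmax/Km; n = 3.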

Series [9] deals with apical peptide transporters in MDCKII-MDR1 cells. The series is described as follows: Apical [3H]Gly-Sar uptake. The series is classed as in vitro ADME, canine. The gist of the method: as §3
For series [10], the system named is apical peptide transporters. Kind of series: Apical [3H]Gly-Sar uptake. The series is classed as in vitro ADME, canine. The conditions noted are these: dog, MDCKII-MDR1 cells (apical uptake), pH 7.4. The gist of the method: as §3
Series [11] deals with apical peptide transporters. Kind of series: Apical [3H]Gly-Sar uptake. The conditions noted are these: dog, MDCKII-MRP2 cells (apical uptake), pH 7.4. The series is classed as in vitro ADME, canine. The method, boiled down:
as §3

Series [12] relates to apical peptide transporters in MDCKII-MRP2 cells. Kind of series: Apical [3H]Gly-Sar uptake. The series is classed as in vitro ADME, canine. The method, boiled down: as §3
The nature of series [13]: Transporter-mediated transepithelial Gly-Sar transport. The series is classed as in vitro ADME, canine. The settings on record: dog, MDCKII-BCRP. The method, boiled down:
as §2

Series [14] deals with basolateral peptide transporters. Kind of series: Basolateral [3H]Gly-Sar uptake. The series is classed as in vitro ADME, canine. The conditions noted are these: dog, MDCKII-BCRP cells on Transwell inserts (basolateral uptake), pH 7.4. The gist of the method:
as §1

Series [15] deals with basolateral peptide transporters in MDCKII-BCRP cells. Kind of series: Basolateral [3H]Gly-Sar uptake. The series is classed as in vitro ADME, canine. The settings on record: basolateral uptake, MDCKII-BCRP. The method, boiled down: as §1
Series [16] has as its system apical peptide transporters. Kind of series: Apical [3H]Gly-Sar uptake. The series is classed as in vitro ADME, canine. The conditions noted are these: dog, MDCKII-BCRP cells (apical uptake), pH 7.4. The gist of the method: as §3
Series [17] relates to apical peptide transporters in MDCKII-BCRP cells. The series is described as follows: Apical [3H]Gly-Sar uptake. The series is classed as in vitro ADME, canine. The method, boiled down: as §3
The nature of series [18]: Transporter-mediated transepithelial Gly-Sar transport. The series is classed as in vitro ADME, canine. The conditions noted are these: dog; for Papp A→B at 60 min, 0.5 μCi/mL: MDCK-MDR1, AP–BL permeability; for Papp B→A at 60 min, 0.5 μCi/mL: MDCK-MDR1, BL–AP permeability. The gist of the method: as §2
Series [19] is described as follows: AP–BL [14C]Mannitol permeability. The series is classed as in vitro ADME, canine. The settings on record: dog, MDCK-MDR1, pH 7.4.
Series [20] in a line: AP–BL [14C]Mannitol permeability. The conditions noted are these: dog, MDCK, pH 7.4. The series is classed as in vitro ADME, canine.
Series [21] concerns apical peptide transporters (PepT1 and PepT2) in MDCKII cell lines. The series is described as follows: Inhibition of apical [3H]Gly-Sar uptake by peptide transporter inhibitors. The series is classed as cell-based, canine. The conditions noted are these: inhibitor 100 μM, pH 7.4, 37 °C, 15 min, all four MDCKII cell lines.
[22] abbreviates: AP–BL permeability, AP chamber pH 4.0, BL pH 7.4.
Setting [23] is: AP–BL permeability, AP chamber pH 5.0, BL pH 7.4.
[24] abbreviates: AP–BL permeability, AP chamber pH 6.0, BL pH 7.4.
Setting [25] is: BL–AP permeability, AP chamber pH 4.0, BL pH 7.4.
[26] abbreviates: BL–AP permeability, AP chamber pH 5.0, BL pH 7.4.
Setting [27] is: BL–AP permeability, AP chamber pH 6.0, BL pH 7.4.
The mark [28] stands for this setting: pH 7.4, AP–BL permeability, AP chamber pH 7.4, BL pH 7.4.
[29] abbreviates: pH 7.4, BL–AP permeability, AP chamber pH 7.4, BL pH 7.4.
The mark [30] stands for this setting: MDCKII-MDR1, AP chamber pH 4.0, BL pH 7.4.
Setting [31] is: MDCKII-MDR1, AP chamber pH 5.0, BL pH 7.4.
[32] abbreviates: MDCKII-MDR1, AP chamber pH 6.0, BL pH 7.4.

`CN(CC(=O)O)C(=O)CN` [Gly-Sar, Glycylsarcosine] (H-Gly-[Sar]-OH): the Vmax in [1] is 8.03 ± 1.78 fmol/mg protein/min; in [4], 8.52 ± 0.81 fmol/mg protein/min; in [7] it was 4.45 ± 0.04 fmol/mg protein/min; in series [8] (apical uptake, MDCKII-wt), 10.76 ± 1.68 fmol/mg protein/min; in series [9] (apical uptake, MDCKII-MDR1, low passage), 1.30 ± 0.36 fmol/mg protein/min; in series [12] (apical uptake, MDCKII-MRP2, low passage), 4.62 ± 0.76 fmol/mg protein/min. Also, the Vmax in series [15] stood at 13.07 ± 2.61 fmol/mg protein/min; in series [17] (apical uptake, MDCKII-BCRP, low passage) it was 4.50 ± 0.83 fmol/mg protein/min. Also, the Km (as a rule, the concentration of substrate that gives half-maximal velocity) at 15 min in [2] is 64.6 ± 4.09 µM; in [5], 50.9 ± 7.86 µM; in series [10], 29.1 ± 3.29 µM; in series [11] it was 84.8 ± 18.6 µM; in [14], 46.1 ± 2.26 µM; in series [16] it was 60.7 ± 8.56 µM. The Papp A→B – broadly, how fast a substance crosses the layer from the apical side – at 60 min, 0.5 μCi/mL in series [3] (AP–BL permeability, MDCKII-MRP2, AP chamber pH 4.0, BL pH 7.4) worked out at 8.6 ± 1.1 ×10⁻⁶ cm/s; in series [3] (AP–BL permeability, MDCKII-MRP2, AP chamber pH 5.0, BL pH 7.4) it was 9.9 ± 0.8 ×10⁻⁶ cm/s; in series [3] (AP–BL permeability, MDCKII-MRP2, AP chamber pH 6.0, BL pH 7.4), 10.6 ± 0.1 ×10⁻⁶ cm/s; in [3] (pH 7.4, AP–BL permeability, MDCKII-MRP2, AP chamber pH 7.4, BL pH 7.4) it was 17.7 ± 1.4 ×10⁻⁶ cm/s; in [6] (setting [22]), 13.1 ± 1.4 ×10⁻⁶ cm/s; in series [6] (setting [23]), 14.9 ± 2.8 ×10⁻⁶ cm/s. Moreover, the Papp A→B at 60 min, 0.5 μCi/mL was found to be 22.2 ± 1.9 ×10⁻⁶ cm/s in [6] (setting [24]); 36.7 ± 0.2 ×10⁻⁶ cm/s in series [6] (setting [28]); 7.1 ± 0.3 ×10⁻⁶ cm/s in series [13] (setting [22]); 7.6 ± 1.2 ×10⁻⁶ cm/s in [13] (setting [23]); 10.7 ± 0.7 ×10⁻⁶ cm/s in series [13] (setting [24]); 18.6 ± 1.9 ×10⁻⁶ cm/s in series [13] (setting [28]). In addition, the figures for the Papp A→B at 60 min, 0.5 μCi/mL in series [18] (setting [30]), in [18] (setting [31]) and in [18] (setting [32]) were 6 ± 0.4 ×10⁻⁶ cm/s, 6.4 ± 0.5 ×10⁻⁶ cm/s and 8 ± 0.4 ×10⁻⁶ cm/s, respectively. Also, the basolateral-to-apical permeability (Papp B→A) (as a rule, the apparent permeability from the basolateral to the apical side of a cell layer) at 60 min, 0.5 μCi/mL in series [3] (BL–AP permeability, MDCKII-MRP2, AP chamber pH 4.0, BL pH 7.4) was 8.5 ± 0.6 ×10⁻⁶ cm/s; in series [3] (BL–AP permeability, MDCKII-MRP2, AP chamber pH 5.0, BL pH 7.4), 6.3 ± 0.4 ×10⁻⁶ cm/s; in series [3] (BL–AP permeability, MDCKII-MRP2, AP chamber pH 6.0, BL pH 7.4), 7.5 ± 0.5 ×10⁻⁶ cm/s; in series [3] (pH 7.4, BL–AP permeability, MDCKII-MRP2, AP chamber pH 7.4, BL pH 7.4) it was 15.7 ± 0.6 ×10⁻⁶ cm/s; in [6] (setting [25]) it was 9.4 ± 0.4 ×10⁻⁶ cm/s; in series [6] (setting [26]), 6.6 ± 0.6 ×10⁻⁶ cm/s. Besides, the Papp B→A at 60 min, 0.5 μCi/mL in [6] (setting [27]) stood at 6 ± 1 ×10⁻⁶ cm/s; in [6] (setting [29]) it was 8 ± 0.9 ×10⁻⁶ cm/s; in [13] (setting [25]), 10.9 ± 0.7 ×10⁻⁶ cm/s; in series [13] (setting [26]), 6.5 ± 0.7 ×10⁻⁶ cm/s; in series [13] (setting [27]), 7.2 ± 0.9 ×10⁻⁶ cm/s; in series [13] (setting [29]), 15.6 ± 0.1 ×10⁻⁶ cm/s. Further, the apparent permeability from basolateral to apical (Papp B→A) at 60 min, 0.5 μCi/mL was 10.1 ± 1.3 ×10⁻⁶ cm/s in series [18] (setting [30]), 7.6 ± 0.8 ×10⁻⁶ cm/s in series [18] (setting [31]) and 8.2 ± 0.5 ×10⁻⁶ cm/s in series [18] (setting [32]). Besides, the Michaelis-Menten constant (Km) stood at 13.7 ± 2.22 µM in series [7] and 59.7 ± 1.1 µM in series [8] (apical uptake, MDCKII-wt). For the same compound, the “extracellular pH of maximal apical uptake” value in series [8] (pH 4.0–7.4 tested, all MDCKII cell lines) stood at 6.0. The “uptake in MDCKII-wt cells in comparison with transfected cells” value in series [8] (total apical uptake at 37 °C, pH 7.4) is 3–5 fold. Besides, the “transport efficiency relative to that in wild-type cells” value in series [9] (apical peptide transporters, MDCKII-MDR1 vs wild-type) is recorded as “around 25%”; in [12] (apical peptide transporters, MDCKII-MRP2 vs wild-type) it was roughly 30%; in series [17] (apical peptide transporters, MDCKII-BCRP vs wild-type) it was roughly 41%. Moreover, the “Vmax relative to that in wild-type cells” value is recorded as “about 12%” in series [9] (apical uptake, hMDR1-transfected vs wild-type); roughly 43% in series [12] (apical uptake, hMRP2-transfected vs wild-type); roughly 42% in series [17] (apical uptake, hBCRP-transfected vs wild-type).
For the compound `OC[C@@H](O)[C@@H](O)[C@H](O)[C@H](O)CO` [[^14C]Mannitol, Mannitol], the values for the Papp A→B at 60 min, 0.125 µCi/mL in [19] and in [20] were 18.4 ± 0.9 ×10⁻⁶ cm/s and 42.1 ± 0.5 ×10⁻⁶ cm/s, respectively.
Regarding `CCC(=O)O[C@@H](O[P@](=O)(CCCCc1ccccc1)CC(=O)N1C[C@H](C2CCCCC2)C[C@H]1C(=O)O)C(C)C` [fosinopril, Fosinopril], the “effect on apical [3H]Gly-Sar uptake compared to control” value in [21] is on record as “significantly reduced apical Gly-Sar uptake”.
